HDAC3 inh – HDAC3 deacetylase inhibitors, primary screen, biochemical, fluorescence, cell-free homogeneous; AID 2718, 2010; Histone deacetylase 3 (Homo sapiens), O15379; hit rate 0.15% among 320,000; recombinant HDAC3, fluorogenic peptide/trypsin coupled; inhibition, % at 8.3 µM; in the data active = inhibition above about 26%, passing the limit was not always enough; inconclusive = no clear call, values can overlap the other calls
Target sequence (O15379 whole entry, looked up): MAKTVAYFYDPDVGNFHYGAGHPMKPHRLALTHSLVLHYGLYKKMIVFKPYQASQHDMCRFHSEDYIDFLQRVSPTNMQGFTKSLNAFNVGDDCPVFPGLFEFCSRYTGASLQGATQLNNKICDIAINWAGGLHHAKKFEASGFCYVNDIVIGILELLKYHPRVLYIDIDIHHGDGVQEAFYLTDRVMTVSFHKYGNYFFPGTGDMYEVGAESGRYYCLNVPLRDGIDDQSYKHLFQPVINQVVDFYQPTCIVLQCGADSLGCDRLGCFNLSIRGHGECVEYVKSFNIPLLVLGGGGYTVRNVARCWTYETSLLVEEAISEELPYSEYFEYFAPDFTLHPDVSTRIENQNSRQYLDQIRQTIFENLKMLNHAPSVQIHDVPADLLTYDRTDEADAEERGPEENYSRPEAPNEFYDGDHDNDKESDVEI
RanGTP-Impb inh – inhibitors of RanGTP-importin-beta interaction, primary screen, biochemical, FRET, CFP-Ran, YFP-importin-beta, homogeneous. Ran GTPase (GTP-bound) - importin-beta complex. AID 2216, 2009. inhibition, % (test concentration not listed). hit rate 1.1% among 300,000. cell-free CFP-Ran/YFP-importin-beta FRET ratio;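 active = more than half of the replicate wells show a fall in the fluorescence ratio signal beyond about 16%, limit read from the data, passing the limit was not always enough; inconclusive = exactly half of the replicate wells pass the set limit; inactive = fewer than half of replicates pass the limit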;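 also: 0% = DMSO wells and 100% = Ran loaded with GDP instead of GTP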
LANA-H2B inh – blockers of LANA interaction with H2A/H2B – biochemical, FP readout, HTS, primary screen. cell-free LANA-H2A/H2B peptide, fluorescence polarization. hit rate 0.6% among 320,000. AID 2629, 2010. Protein LANA1 (Human herpesvirus 8 type P (isolate GK18)), Q9QR71. inhibition, % (test concentration not listed); in the data active = inhibition mostly above about 10%, no sharp cut-off; inactive = mostly below about 6.7%
Runt-SMMHC FRET – inhibitors of RUNX1 Runt–CBFb-SMMHC binding, primary screen, biochemical, FRET, Cerulean-Runt, Venus-CBFb-SMMHC, uHTS. Runt-related transcription factor 1 (Homo sapiens) + Core-binding factor subunit beta …. Cerulean-Runt/Venus-CBFb-SMMHC FRET ratio 530/480, 1 h. inhibition, % at 20 µM. hit rate 0.74% among 220,000. AID 1434, 2008;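 active = mean inhibition across duplicate retests at 20 µM reaching about 50%, limit read from the data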;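 also: 0% = DMSO wells and 100% = wells with excess untagged CBFb-SMMHC; inhibitors lower the FRET ratio by blocking Runt binding to CBFb-SMMHC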
Runt-CBFb FRET – inhibitors of RUNX1 Runt–CBFb binding, primary screen, biochemical, FRET, Cerulean-Runt, Venus-CBFb, uHTS; Runt-related transcription factor 1 (Homo sapiens) + Core-binding factor subunit beta …; Cerulean-Runt/Venus-CBFb FRET ratio 530/480, 1 h; inhibition, % at 20 µM; hit rate 0.46% among 220,000; AID 1496, 2009;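 active = inhibition over about 50% at 20 µM in the single-dose screen, limit read from the data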;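 also: 0% = DMSO wells and 100% = excess unlabeled CBFb competitor control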
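Assay system: Cerulean-Runt domain fusion protein, energy donor; Signal: fluorescence energy transfer, 422 nm excitation, 530/480 nm emission; Timing: 1 h compound exposure, room temperature; Control set: unlabeled CBFb; Medium: Tris buffer pH 7.5 with salts and BSA; Compound: single test concentration of 20 µM, 1% DMSO final; Probe or stimulus: Venus-CBFb 100 nM.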
CaV13 FRET inh – Primary screen for inhibitors of IQ motif and Ca2+-dependent inactivation inhibitor domain binding in CACNA1D, Förster resonance energy transfer in living cells, …. inhibition, % at 12.3 µM. hit rate 0.098% among 340,000. HEK cells, CFP/YFP FRET ICDI-IQ, plate reader, 10 min; percent FRET-ratio fall versus neutral wells;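 active = mean replicate inhibition of at least 30% and at least 1% of replicates passing that level; inconclusive = only one of the two criteria is met; inactive = neither criterion is met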;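 also: 0% = median of the neutral control wells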
* hit, by the source's call; ? = inconclusive; . = no result shown; + = active, no number. This is a sample that favours compounds with a hit; in the whole collection about 1.9% have one here.

SMILES	HDAC3 inh	RanGTP-Impb inh	LANA-H2B inh	Runt-SMMHC FRET	Runt-CBFb FRET	CaV13 FRET inh
COc1ccc(NC(=O)CSc2nc3c([nH]c4ccccc43)c(=O)n2C)cc1	-0.7	7.3	11.1*	-5.7	-1.8	-4.8
CCOC(=O)C1CCN(Cc2cnc(Oc3ccc(N)cc3)s2)CC1	3.2	-1.3	-6.5	0.0	2.5	-2.6
N#Cc1cnc2sc3ccccc3n2c1=N	-2.8	6.1	9.2	35.5	5.2	-5.0
CCCc1cc(C(=O)Cc2ccc(F)cc2)c(O)cc1O	10.7	-2.2	-2.8	-3.4	-1.5	-5.2
N=c1c(C(=O)NC2CCCC2)cc2c(=O)n3ccccc3nc2n1C1CCCCC1	-314.6	180.7*	1.4	.	.	16.3
C/C=C/c1ccc(OCCCCN2CC(C)CC(C)C2)c(OC)c1 (stereo not given)	1.4	2.7	195.3*	-2.4	1.2	-1.0
CCc1ccc(/C=C2\Oc3cc(OS(C)(=O)=O)ccc3C2=O)cc1	7.0	2.8	-1.9	-6.0	-8.0	-2.4
O=[N+]([O-])c1ccc(F)cc1F	-4.5	.	51.5*	.	.	.
O=C(CN(Cc1ccccc1Cl)C(=O)CNS(=O)(=O)c1ccccc1)NCC1CCCO1 (stereo not given)	3.6	2.5	2.0	.	.	-7.8
Cn1cccc1/C=N/n1c(-c2ccccc2)n[nH]c1=S	2.0	-3.3	-5.1	13.0	9.2	.
CCOC(=O)C1(CCc2ccccc2)CCN(Cc2ccc(C(=O)OC)cc2)CC1	2.0	5.6	-8.5	.	.	-20.1
O=c1cc(N2CCc3ccccc3C2)[nH]c(=O)n1-c1ccccc1Cl	2.1	79.6*	-2.3	27.3	16.3	-5.3
O=C(c1cccnc1)N1N=C(C2CC2)CC1(O)C(F)(F)F (stereo not given)	.	7.5	11.4*	-1.5	0.6	2.3
CCCN1CCC2(CC1)C(C#N)=C(N)Oc1c2sc2nc(C)cc(C)c12	1.4	25.8*	3.0	12.3	6.5	-2.5
CCN1CCN(c2nc3ccccc3nc2C(C#N)S(=O)(=O)c2ccc(C)cc2)CC1 (stereo not given)	0.2	82.4*	1.4	16.6	1.0	-5.4
Cc1cccn2c(=O)c3cc(C(=O)NCCN4CCOCC4)n(Cc4ccccc4)c3nc12	.	.	.	6.5	1.7	.
CC(=O)Nn1cnc2c(c1=O)C1(CCCC1)Cc1ccccc1-2	0.8	.	-0.9	3.3	-0.2	-4.8
CCN(CC)c1ccc2cc(-c3nc(-c4cc5ccccc5oc4=O)cs3)c(=O)oc2c1	.	.	.	.	.	-2.7
CCN(CC)c1ccc(/C=C(\C#N)C(=O)NCc2ccco2)cc1	1.6	.	0.4	59.6*	18.8	9.8
COc1ccc(NC(=O)CSc2nc3cccnc3n2C)cc1	-4.0	4.9	37.5*	2.3	4.2	-4.5
Nc1cccc2c1C(=O)N(C(=O)/C=C/c1cccc(Br)c1)C2=O	.	34.0*	.	83.7*	-49.0	-7.2
COc1ccc2c(CCNC(N)=S)c[nH]c2c1	-4.1	-18.2	3.9	-1.3	-1.3	-6.4
O=C1c2cccc3cccc(c23)C(=O)N1CCCn1ccnc1	3.9	1.0	5.4	.	.	-14.9
Cc1csc2nc(SCC(=O)Nc3ccccc3F)[nH]c(=O)c12	-3.7	2.4	28.3*	.	.	-5.6
CCOC(=O)/C(C#N)=C/c1c(N2CCN(c3ccccc3)CC2)nc2c(C)cccn2c1=O	-2.4	-5.1	3.2	.	.	-3.9
SMILES	HDAC3 inh	RanGTP-Impb inh	LANA-H2B inh	Runt-SMMHC FRET	Runt-CBFb FRET	CaV13 FRET inh
Nc1cccc2c1C(=O)N(c1ccccc1)C2=O	2.0	8.2	2.6	.	.	+
COC(=O)c1ccc([C@H]2CC(=O)O2)cc1	-6.7	1.2	3.5	.	.	-0.2
CC[C@@]1(C(=O)OC)N[C@H](CN(C)C(=O)C2CCCCC2)[C@@H]2C(=O)N(C)C(=O)[C@@H]21	1.8	.	+	.	.	-4.6
Cc1nc(NC(C)C(=O)O)c2nc(C)oc2n1 (stereo not given)	3.9	0.9	-0.8	-8.3	-3.3	-4.8
CCOC(=O)Cc1c(C)c2ccc(N(CC)CC)cc2oc1=O	-7.2	130.5*	-1.1	46.5	9.9	6.2
COC(=O)/C(C#N)=C/c1c(Oc2cc(C)cc(C)c2)nc2c(C)cccn2c1=O	-4.3	7.3	-4.1	-244.7	-64.2	-4.2
C[C@H](CO)N1C[C@H](C)[C@@H](CN(C)S(=O)(=O)c2cccs2)Oc2c(NC(=O)NC3CCCCC3)cccc2C1=O	5.1	.	-3.3	.	.	-12.4
CC(CCc1ccccc1)NC(=O)CCN1N=C(c2ccccc2)CCC1=O (stereo not given)	-4.2	-2.0	-13.2	-1.0	-2.7	-0.4
O=c1oc2cc(O)ccc2c2oc3cc(O)ccc3c12	-214.7	?	-4.1	56.4*	23.1	-4.8
COc1ccccc1CCC(=O)OCC(=O)NCc1ccc(OC)c(OC)c1	-7.7	.	0.8	.	.	-6.1
COc1ccc(-c2ccc(-c3noc(-c4ccc(OC)c(OC)c4)n3)c(OC)n2)cc1	.	.	.	4.2	2.7	-8.2
COc1ccccc1C(=O)Nc1ccc2c3c(cccc13)CC2	11.3	0.7	-0.9	3.8	-0.8	-15.2
CC(=O)c1ccc(NC(=O)CCSCCC(=O)Nc2ccc(C(C)=O)cc2)cc1	11.3	-1.8	-0.3	-4.1	0.6	-1.4
CCOc1ccc(N2CC(C(=O)NCCN3C(=O)S/C(=C\c4ccc(OC)c(OC)c4)C3=O)CC2=O)cc1 (stereo not given)	0.4	4.6	-3.8	2.7	4.3	-18.1
CCC(=O)n1nc(-c2cccnc2)nc1NCc1ccc(F)cc1	28.7*	-2.9	-1.5	-0.7	-2.1	-7.4
COC(=O)c1cc(OC)nc(OC)c1	-1.2	-0.1	25.0*	0.4	-0.4	-18.2
N=c1c(C(=O)NC2CCCCC2)cc2c(=O)n3ccccc3nc2n1Cc1ccco1	-21.4	64.6*	-2.9	.	.	-0.3
CCC1CCCCN1C(=O)CCC(=O)Nc1nnc(C(F)(F)F)s1 (stereo not given)	-0.9	3.3	-0.7	.	.	-6.6

Screening results from PubChem.
